Three compounds from ChEMBL document CHEMBL4811300, “Design, synthesis, and biological evaluation of novel bifunctional thyrointegrin antagonists for neuroblastoma” (Bioorg Med Chem, 2021) can be followed below.

Series [1] deals with SK-N-FI. Description: Antitumor activity against human SK-N-FI cells xenografted in Ncr nude mouse assessed as increase in necrotic cells in tumor at 3 mg/kg, sc dosed daily up to 20 days by H and E staining based light microscopic analysis relative to control. The series is classed as functional. The settings on record: time day <=20. A digest of the protocol:
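SK-N-F1 cells (2 million per implant) were grown in mice (4 per group) until tumors reached 500 mm³. Mice were then dosed at 3 mg/kg s.c. once daily for 20 days against PBS vehicle; the methods section states 21 days. Harvested tumors were fixed in 10% formalin for at least 48 h, paraffin-embedded, sectioned and H&E stained. Necrosis, fibrosis and debris area was scored microscopically at 4X, 10X and 40X.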
(In general: Xenograft models place foreign cells or tissue in a host animal.)

For series [2], the system named is SK-N-FI. Description: Antitumor activity against human SK-N-FI cells xenografted in Ncr nude mouse assessed as reduction of tumor weight at 3 mg/kg, sc dosed daily up to 20 days relative to control. The series is classed as functional. The arrangement: scale not given: the % may be the effect or the level left. As to conditions: time day <=20; call rule not given here. The procedure, abridged: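 SK-N-F1 xenografts: 2 million cells per implant, 4 mice per group, with treatment starting once tumors reached 500 mm³. Dosing was 3 mg/kg s.c. once daily for 20 days (the methods say 21) against PBS vehicle control. Animals were sacrificed at study end, and tumors were excised and weighed.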

Series [3] is described as follows: Drug uptake in human SK-N-F1 cells at 10 uM measured upto 60 mins by LC-MS/MS analysis. The series is classed as ADME, cell-based. As to conditions: sk-n-fi, 1 h. A digest of the protocol:
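SK-N-F1 cells (~1M) were exposed to compound at 10 uM per the figure legend; the methods text gives 1 µM. Incubation lasted 15, 30 and 60 min. Cells were washed with PBS, pelleted at 5,000g for 10 min, homogenized in acetonitrile and extracted. The residue was reconstituted in acetonitrile/water 80/20. Quantification was by LC-MS/MS (positive ESI MRM) against 1–1000 ng/mL standards.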

For the compound `N=C(N)NCc1ccc(OCCOCCOCCOCCOCCOCCOCCOCCN2CCN(CCCOc3c(I)cc(Oc4c(I)cc(CC(=O)O)cc4I)cc3I)CC2)cc1`, the Activity in the series with SK-N-FI [1] is given as 98%; in the series with SK-N-FI [2], 90%.
As to `CC(C)(C)OC(=O)NCc1ccc(OCCOCCOCCOCCOCCOCCOCCn2cc(COc3c(I)cc(Oc4c(I)cc(CC(=O)O)cc4I)cc3I)nn2)cc1`, the Drug uptake entry in series [3] is given as “Active”.
On to `N=C(N)NCc1cccc(I)c1` [IOBENGUANE], for which, in series [3], the Drug uptake entry is on record as “Active”.
